According to ChEMBL document CHEMBL3808372, “Identification of quinones as novel PIM1 kinase inhibitors” (Bioorg Med Chem Lett, 2016):

Tests used:
[1] = molecular target: Fibroblast growth factor receptor 3 (Homo sapiens) (UniProt P22607); assay: Inhibition of human FGFR3 (442 to 771 amino acid residues) assessed as enzyme activity at 10 uM by KINOMEScan assay expressed in bacterial system assessed as enzyme activity at 10 uM by KINOMEScan assay; parameters: scale not given: the % may be the effect or the level left
In short: (§1)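 Competition binding screen on a 100-kinase KINOMEscan panel, compound tested at a single 10 μM concentration. Primary binding read-out expressed as % Ctrl = (test compound signal − positive control signal)/(negative control signal − positive control signal) × 100, with lower values meaning stronger binding.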

[2] = Cytotoxicity against human DU145 cells assessed as cell growth inhibition after 72 hrs by Alamar blue assay; type: functional, cell-based; details: DU-145, 72 h
[3] = molecular target: Rho-associated protein kinase 2 (Homo sapiens) (UniProt O75116); assay: Inhibition of human ROCK2 (1 to 431 amino acid residues) assessed as enzyme activity at 10 uM by KINOMEScan assay; parameters: scale not given: the % may be the effect or the level left
In short: (§2)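 Single-concentration competition binding screen (KINOMEscan) across a 100-kinase panel at 10 μM. Primary binding read-out is reported as % of control: (test signal − positive-control signal)/(negative-control signal − positive-control signal) × 100. Lower values indicate stronger binding.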

[4] = molecular target: Inhibitor of nuclear factor kappa-B kinase subunit alpha (Homo sapiens) (UniProt O15111); assay: Inhibition of full length human IKK-alpha assessed as enzyme activity at 10 uM by KINOMEScan assay; parameters: scale not given: the % may be the effect or the level left; in short: as §1
Inhibitor of nuclear factor kappa-B kinase subunit alpha (Homo sapiens), sequence (O15111 whole entry, the tested form may be a part): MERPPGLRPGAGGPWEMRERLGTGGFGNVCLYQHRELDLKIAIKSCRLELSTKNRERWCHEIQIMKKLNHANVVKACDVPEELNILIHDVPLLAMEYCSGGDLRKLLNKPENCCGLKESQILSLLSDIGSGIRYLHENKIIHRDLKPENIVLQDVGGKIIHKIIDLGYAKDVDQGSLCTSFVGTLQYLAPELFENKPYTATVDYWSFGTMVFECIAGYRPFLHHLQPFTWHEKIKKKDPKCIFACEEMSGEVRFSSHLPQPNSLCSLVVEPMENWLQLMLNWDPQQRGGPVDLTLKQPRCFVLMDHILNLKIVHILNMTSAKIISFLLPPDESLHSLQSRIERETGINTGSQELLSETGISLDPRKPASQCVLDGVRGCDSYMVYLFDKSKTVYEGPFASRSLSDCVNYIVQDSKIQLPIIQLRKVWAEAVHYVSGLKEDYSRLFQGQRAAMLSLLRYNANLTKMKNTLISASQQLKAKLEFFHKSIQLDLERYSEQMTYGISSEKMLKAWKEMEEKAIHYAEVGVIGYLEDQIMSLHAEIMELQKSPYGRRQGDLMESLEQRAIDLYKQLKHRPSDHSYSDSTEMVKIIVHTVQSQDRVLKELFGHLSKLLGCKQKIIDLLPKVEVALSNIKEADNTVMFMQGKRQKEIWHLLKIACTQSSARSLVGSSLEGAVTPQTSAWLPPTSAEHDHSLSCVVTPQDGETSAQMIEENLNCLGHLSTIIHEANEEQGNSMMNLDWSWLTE

[5] = molecular target: Proto-oncogene tyrosine-protein kinase receptor Ret (Homo sapiens) (UniProt P07949); assay: Inhibition of human RET (713 to 1014 amino acid residues) expressed in bacterial system assessed as enzyme activity at 10 uM by KINOMEScan assay; parameters: scale not given: the % may be the effect or the level left
In short: (§3)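 Commercial KINOMEscan binding panel of 100 kinases, test compound at 10 μM. Results are primary-screen binding interactions expressed as % Ctrl = (test compound signal − positive control signal)/(negative control signal − positive control signal) × 100. Lower % Ctrl means stronger binding.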

[6] = molecular target: RAC-alpha serine/threonine-protein kinase (Homo sapiens) (UniProt P31749); assay: Inhibition of human Akt1 expressed in bacterial system assessed as enzyme activity at 10 uM by KINOMEScan assay; parameters: scale not given: the % may be the effect or the level left; in short: as §3
[7] = molecular target: Inhibitor of nuclear factor kappa-B kinase subunit beta (Homo sapiens) (UniProt O14920); assay: Inhibition of full length human IKK-beta assessed as enzyme activity at 10 uM by KINOMEScan assay; parameters: scale not given: the % may be the effect or the level left; in short: as §1
Inhibitor of nuclear factor kappa-B kinase subunit beta (Homo sapiens), sequence (O14920 whole entry, the tested form may be a part): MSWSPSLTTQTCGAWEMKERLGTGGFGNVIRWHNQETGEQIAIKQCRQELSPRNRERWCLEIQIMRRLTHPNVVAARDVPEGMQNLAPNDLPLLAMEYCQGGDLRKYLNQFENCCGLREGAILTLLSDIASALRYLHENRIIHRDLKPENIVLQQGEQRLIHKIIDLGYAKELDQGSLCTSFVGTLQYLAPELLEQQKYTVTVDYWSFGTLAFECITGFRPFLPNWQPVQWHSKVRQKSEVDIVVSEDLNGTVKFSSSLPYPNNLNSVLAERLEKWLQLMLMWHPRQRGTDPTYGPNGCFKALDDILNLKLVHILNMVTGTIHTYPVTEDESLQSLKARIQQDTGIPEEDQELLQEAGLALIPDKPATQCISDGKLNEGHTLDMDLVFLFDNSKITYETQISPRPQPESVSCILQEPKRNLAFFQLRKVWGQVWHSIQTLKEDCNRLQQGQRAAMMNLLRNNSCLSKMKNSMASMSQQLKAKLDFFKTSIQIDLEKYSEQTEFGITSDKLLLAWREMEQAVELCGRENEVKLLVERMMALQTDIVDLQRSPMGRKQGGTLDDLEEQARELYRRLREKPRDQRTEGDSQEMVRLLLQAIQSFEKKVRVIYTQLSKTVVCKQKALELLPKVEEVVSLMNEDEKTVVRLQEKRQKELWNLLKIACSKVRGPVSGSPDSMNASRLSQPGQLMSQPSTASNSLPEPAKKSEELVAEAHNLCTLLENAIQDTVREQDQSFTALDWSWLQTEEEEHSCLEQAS

[8] = molecular target: Receptor-type tyrosine-protein kinase FLT3 (Homo sapiens) (UniProt P36888); assay: Inhibition of human FLT3 (646 to 1225 amino acid residues) assessed as enzyme activity at 10 uM by KINOMEScan assay expressed in bacterial system assessed as enzyme activity at 10 uM by KINOMEScan assay; parameters: scale not given: the % may be the effect or the level left; in short: as §1
[9] = molecular target: Serine/threonine-protein kinase PAK 1 (Homo sapiens) (UniProt Q13153); assay: Inhibition of human PAK1 (149 to 545 amino acid residues) expressed in bacterial system assessed as enzyme activity at 10 uM by KINOMEScan assay; parameters: scale not given: the % may be the effect or the level left; in short: as §1
Serine/threonine-protein kinase PAK 1 (Homo sapiens), sequence (Q13153 whole entry, the tested form may be a part): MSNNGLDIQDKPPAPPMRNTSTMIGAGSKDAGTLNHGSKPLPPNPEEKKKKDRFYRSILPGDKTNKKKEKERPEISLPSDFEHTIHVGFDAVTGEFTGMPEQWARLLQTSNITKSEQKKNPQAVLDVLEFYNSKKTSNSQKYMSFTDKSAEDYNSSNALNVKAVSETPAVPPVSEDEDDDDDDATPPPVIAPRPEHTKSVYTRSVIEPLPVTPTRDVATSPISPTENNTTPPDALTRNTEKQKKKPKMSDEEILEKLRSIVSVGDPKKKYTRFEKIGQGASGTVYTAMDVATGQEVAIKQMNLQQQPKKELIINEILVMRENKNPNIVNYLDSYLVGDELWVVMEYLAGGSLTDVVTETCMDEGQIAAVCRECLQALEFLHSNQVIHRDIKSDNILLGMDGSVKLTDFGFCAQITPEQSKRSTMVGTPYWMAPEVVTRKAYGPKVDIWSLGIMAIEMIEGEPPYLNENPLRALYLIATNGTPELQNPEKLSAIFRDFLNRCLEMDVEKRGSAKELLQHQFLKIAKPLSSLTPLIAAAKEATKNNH

[10] = molecular target: Tyrosine-protein kinase ZAP-70 (Homo sapiens) (UniProt P43403); assay: Inhibition of human ZAP70 (20 to 299 amino acid residues) assessed as enzyme activity at 10 uM by KINOMEScan assay; parameters: scale not given: the % may be the effect or the level left; in short: as §3
[11] = molecular target: Serine/threonine-protein kinase PLK3 (Homo sapiens) (UniProt Q9H4B4); assay: Inhibition of human PLK3 (42 to 334 amino acid residues) assessed as enzyme activity at 10 uM by KINOMEScan assay; parameters: scale not given: the % may be the effect or the level left; in short: as §2
Serine/threonine-protein kinase PLK3 (Homo sapiens), sequence (Q9H4B4 whole entry, looked up, the tested form may be a part): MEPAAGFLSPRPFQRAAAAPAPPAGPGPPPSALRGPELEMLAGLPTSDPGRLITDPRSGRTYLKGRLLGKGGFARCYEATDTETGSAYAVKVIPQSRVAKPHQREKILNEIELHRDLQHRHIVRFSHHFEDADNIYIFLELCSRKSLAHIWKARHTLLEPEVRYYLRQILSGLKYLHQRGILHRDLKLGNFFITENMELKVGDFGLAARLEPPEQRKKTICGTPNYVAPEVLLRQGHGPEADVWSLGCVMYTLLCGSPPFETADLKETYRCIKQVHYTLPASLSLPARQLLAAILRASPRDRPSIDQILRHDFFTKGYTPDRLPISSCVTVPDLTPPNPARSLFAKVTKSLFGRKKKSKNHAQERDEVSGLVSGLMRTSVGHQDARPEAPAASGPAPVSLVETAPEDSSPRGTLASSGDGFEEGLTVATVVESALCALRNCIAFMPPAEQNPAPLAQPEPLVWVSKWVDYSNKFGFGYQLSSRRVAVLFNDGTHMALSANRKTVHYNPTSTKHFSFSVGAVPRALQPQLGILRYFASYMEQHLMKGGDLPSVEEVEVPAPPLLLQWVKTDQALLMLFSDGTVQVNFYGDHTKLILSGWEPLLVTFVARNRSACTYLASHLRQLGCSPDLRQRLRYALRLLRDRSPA

[12] = molecular target: Insulin receptor (Homo sapiens) (UniProt P06213); assay: Inhibition of human INSR (997 to 1318 amino acid residues) assessed as enzyme activity at 10 uM by KINOMEScan assay; parameters: scale not given: the % may be the effect or the level left; in short: as §1
[13] = molecular target: Mitogen-activated protein kinase 14 (Homo sapiens) (UniProt Q16539); assay: Inhibition of full length human p38-alpha expressed in bacterial system assessed as enzyme activity at 10 uM by KINOMEScan assay; parameters: scale not given: the % may be the effect or the level left; in short: as §3
Mitogen-activated protein kinase 14 (Homo sapiens), sequence (Q16539 whole entry, the tested form may be a part): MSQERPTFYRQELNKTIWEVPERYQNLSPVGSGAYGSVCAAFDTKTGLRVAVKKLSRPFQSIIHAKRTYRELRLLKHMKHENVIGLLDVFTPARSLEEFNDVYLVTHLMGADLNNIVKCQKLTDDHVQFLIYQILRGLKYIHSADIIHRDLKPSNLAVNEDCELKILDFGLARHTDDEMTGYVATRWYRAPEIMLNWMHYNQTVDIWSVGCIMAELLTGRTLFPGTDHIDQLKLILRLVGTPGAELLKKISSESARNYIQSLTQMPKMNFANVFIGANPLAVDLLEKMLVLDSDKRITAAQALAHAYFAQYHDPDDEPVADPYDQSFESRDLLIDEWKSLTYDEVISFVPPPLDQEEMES

[14] = molecular target: Serine/threonine-protein kinase Chk1 (Homo sapiens) (UniProt O14757); assay: Inhibition of human CHEK1 (1 to 289 amino acid residues) assessed as enzyme activity at 10 uM by KINOMEScan assay expressed in bacterial system assessed as enzyme activity at 10 uM by KINOMEScan assay; parameters: scale not given: the % may be the effect or the level left; in short: as §1
Serine/threonine-protein kinase Chk1 (Homo sapiens), sequence (O14757 whole entry, the tested form may be a part): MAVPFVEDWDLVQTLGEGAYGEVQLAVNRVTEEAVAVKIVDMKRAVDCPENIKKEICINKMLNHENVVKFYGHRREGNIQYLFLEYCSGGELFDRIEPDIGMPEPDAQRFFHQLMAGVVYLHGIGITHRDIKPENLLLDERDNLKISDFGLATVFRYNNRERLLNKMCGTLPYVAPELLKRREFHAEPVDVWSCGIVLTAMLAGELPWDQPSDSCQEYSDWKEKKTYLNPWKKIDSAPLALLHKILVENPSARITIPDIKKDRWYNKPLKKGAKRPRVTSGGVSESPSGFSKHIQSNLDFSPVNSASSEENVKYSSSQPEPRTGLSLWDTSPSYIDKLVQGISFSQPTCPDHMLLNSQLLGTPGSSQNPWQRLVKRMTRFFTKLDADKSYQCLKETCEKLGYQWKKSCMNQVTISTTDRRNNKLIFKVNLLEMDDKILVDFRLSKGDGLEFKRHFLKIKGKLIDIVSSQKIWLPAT

[15] = molecular target: Platelet-derived growth factor receptor beta (Homo sapiens) (UniProt P09619); assay: Inhibition of human PDGFRB (582 to 1009 amino acid residues) expressed in bacterial system assessed as enzyme activity at 10 uM by KINOMEScan assay; parameters: scale not given: the % may be the effect or the level left; in short: as §3
[16] = molecular target: Proto-oncogene tyrosine-protein kinase Src (Homo sapiens) (UniProt P12931); assay: Inhibition of human SRC (240 to 536 amino acid residues) expressed in bacterial system assessed as enzyme activity at 10 uM by KINOMEScan assay; parameters: scale not given: the % may be the effect or the level left; in short: as §2
[17] = molecular target: Serine/threonine-protein kinase pim-2 (Homo sapiens) (UniProt Q9P1W9); assay: Inhibition of human PIM2 (1 to 291 amino acid residues) expressed in bacterial system assessed as enzyme activity at 10 uM by KINOMEScan assay; parameters: scale not given: the % may be the effect or the level left; in short: as §2
[18] = system: Epidermal growth factor receptor (Homo sapiens), P00533 [L858R]; assay: Inhibition of human EGFR L858R mutant (669 to 1011 amino acid residues) assessed as enzyme activity at 10 uM by KINOMEScan assay expressed in bacterial system assessed as enzyme activity at 10 uM by KINOMEScan assay; parameters: scale not given: the % may be the effect or the level left; in short: as §3
[19] = system: Mast/stem cell growth factor receptor Kit (Homo sapiens), P10721 [D816V]; assay: Inhibition of human KIT D816V mutant (571 to 952 amino acid residues) expressed in bacterial system assessed as enzyme activity at 10 uM by KINOMEScan assay; parameters: scale not given: the % may be the effect or the level left; in short: as §3
Mast/stem cell growth factor receptor Kit (Homo sapiens), P10721 [D816V], sequence (P10721 whole entry D816V, the tested form may be a part): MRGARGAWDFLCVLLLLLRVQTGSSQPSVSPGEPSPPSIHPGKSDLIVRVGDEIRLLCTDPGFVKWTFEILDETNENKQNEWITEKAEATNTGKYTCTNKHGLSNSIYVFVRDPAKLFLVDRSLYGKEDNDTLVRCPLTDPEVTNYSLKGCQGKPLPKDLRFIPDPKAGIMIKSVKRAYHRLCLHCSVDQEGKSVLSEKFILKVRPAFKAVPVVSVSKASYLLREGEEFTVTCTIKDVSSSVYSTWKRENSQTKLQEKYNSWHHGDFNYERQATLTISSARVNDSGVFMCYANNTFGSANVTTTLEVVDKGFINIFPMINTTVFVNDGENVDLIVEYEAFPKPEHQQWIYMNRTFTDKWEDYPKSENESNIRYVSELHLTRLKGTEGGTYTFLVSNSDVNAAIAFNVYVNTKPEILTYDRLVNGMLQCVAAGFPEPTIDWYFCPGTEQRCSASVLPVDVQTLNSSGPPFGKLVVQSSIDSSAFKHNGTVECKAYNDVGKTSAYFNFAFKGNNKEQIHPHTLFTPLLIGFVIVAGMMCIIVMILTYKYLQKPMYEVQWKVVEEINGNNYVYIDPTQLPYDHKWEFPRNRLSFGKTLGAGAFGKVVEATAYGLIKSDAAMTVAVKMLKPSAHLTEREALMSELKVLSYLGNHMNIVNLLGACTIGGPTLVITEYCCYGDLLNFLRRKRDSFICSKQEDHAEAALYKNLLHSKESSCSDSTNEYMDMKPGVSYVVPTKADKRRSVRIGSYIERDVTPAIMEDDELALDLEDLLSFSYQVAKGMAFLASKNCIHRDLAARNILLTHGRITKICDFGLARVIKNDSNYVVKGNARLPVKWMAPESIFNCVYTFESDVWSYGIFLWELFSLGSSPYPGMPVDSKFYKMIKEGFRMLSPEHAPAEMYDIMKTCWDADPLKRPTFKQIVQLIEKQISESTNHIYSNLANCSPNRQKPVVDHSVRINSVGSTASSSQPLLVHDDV

[20] = molecular target: Epidermal growth factor receptor (Homo sapiens) (UniProt P00533); assay: Inhibition of human EGFR (669 to 1011 amino acid residues) assessed as enzyme activity at 10 uM by KINOMEScan assay expressed in bacterial system assessed as enzyme activity at 10 uM by KINOMEScan assay; parameters: scale not given: the % may be the effect or the level left; in short: as §3
[21] = molecular target: cAMP-dependent protein kinase catalytic subunit alpha (Homo sapiens) (UniProt P17612); assay: Inhibition of human PKAC-alpha (10 to 351 amino acid residues) expressed in bacterial system assessed as enzyme activity at 10 uM by KINOMEScan assay; parameters: scale not given: the % may be the effect or the level left; in short: as §2
[22] = molecular target: MAP kinase-interacting serine/threonine-protein kinase 1 (Homo sapiens) (UniProt Q9BUB5); assay: Inhibition of full length human MKNK1 assessed as enzyme activity at 10 uM by KINOMEScan assay; parameters: scale not given: the % may be the effect or the level left; in short: as §1
MAP kinase-interacting serine/threonine-protein kinase 1 (Homo sapiens), sequence (Q9BUB5 whole entry, looked up, the tested form may be a part): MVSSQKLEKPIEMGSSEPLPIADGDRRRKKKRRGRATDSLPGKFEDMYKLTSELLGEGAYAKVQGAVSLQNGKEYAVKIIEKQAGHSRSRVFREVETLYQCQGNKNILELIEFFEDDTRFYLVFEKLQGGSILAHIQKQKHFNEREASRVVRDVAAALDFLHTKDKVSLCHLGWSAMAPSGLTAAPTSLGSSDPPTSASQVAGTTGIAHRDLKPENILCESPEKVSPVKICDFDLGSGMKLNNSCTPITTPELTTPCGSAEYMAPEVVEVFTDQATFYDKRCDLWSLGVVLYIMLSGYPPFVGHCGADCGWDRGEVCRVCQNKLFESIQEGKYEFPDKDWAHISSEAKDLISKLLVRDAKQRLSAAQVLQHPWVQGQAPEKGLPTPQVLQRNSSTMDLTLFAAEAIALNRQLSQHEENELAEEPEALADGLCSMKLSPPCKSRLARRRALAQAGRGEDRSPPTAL

[23] = molecular target: ALK tyrosine kinase receptor (Homo sapiens) (UniProt Q9UM73); assay: Inhibition of human ALK (1088 to 1409 amino acid residues) assessed as enzyme activity at 10 uM by KINOMEScan assay; parameters: scale not given: the % may be the effect or the level left; in short: as §3
[24] = molecular target: SRSF protein kinase 3 (Homo sapiens) (UniProt Q9UPE1); assay: Inhibition of human SRPK3 (41 to 567 amino acid residues) expressed in bacterial system assessed as enzyme activity at 10 uM by KINOMEScan assay; parameters: scale not given: the % may be the effect or the level left; in short: as §2
[25] = molecular target: Aurora kinase B (Homo sapiens) (UniProt Q96GD4); assay: Inhibition of human AURKB (25 to 303 amino acid residues) assessed as enzyme activity at 10 uM by KINOMEScan assay; parameters: scale not given: the % may be the effect or the level left; in short: as §1

O=C1C2=C(C(=O)c3c(O)ccc(O)c31)[C@@H](O)[C@@H](O)[C@@H](O)C2
Activity [1]: 93%
IC50 [2]: 8.21 µM
Activity [3]: 77%
Activity [4]: 87%
Activity [5]: 100%
Activity [6]: 100%
Activity [7]: 91%
Activity [8]: 84%
Activity [9]: 93%
Activity [10]: 100%
Activity [11]: 54%
Activity [12]: 97%
Activity [13]: 100%
Activity [14]: 79%
Activity [15]: 100%
Activity [16]: 91%
Activity [17]: 67%
Activity [18]: 78%
Activity [19]: 100%
Activity [20]: 88%
Activity [21]: 84%
Activity [22]: 45%
Activity [23]: 100%
Activity [24]: 93%
Activity [25]: 72%
